# Results taken from ChEMBL document CHEMBL5724801, “EUbOPEN Chemogenomics Library - Multiplex” (2024).
# “And” between values parts separate entries of the source, which are not always exact repeats. Equal values may be shown once.
# Tested on: HEK-293T
# Test: Multiplex assay against HEK293T
# Assay type: toxicity, cell-based
# Conditions: human
# Procedure, shortened: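 Live cells carried four stains from seeding: Hoechst33342, BioTracker Green Microtubule Cytoskeleton Dye, MitoTracker Red and Annexin V Alexa Fluor 680. They were imaged on a CQ1 microscope at 37°C and 5% CO2 after compound addition. Using CellPathfinder machine-learning gating, cells were split into Hoechst high-intensity objects or normal cells, normal cells into healthy, pyknosed or fragmented nuclei, and pyknosed cells into mitotic or apoptotic; tubulin, mitochondrial-mass and membrane-permeability phenotypes are per cents of healthy-nucleus cells.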
# [1] = 12 h, 1 µM, compound concentration 1 uM
# [2] = 12 h, 10 µM, compound concentration 10 uM
# [3] = 24 h, 1 µM, compound concentration 1 uM
# [4] = 24 h, 10 µM, compound concentration 10 uM
# [5] = 48 h, 1 µM, compound concentration 1 uM
# [6] = 48 h, 10 µM, compound concentration 10 uM
smiles,measurement,setting,value
S=C(NCCCc1c[nH]cn1)NCCCN(Cc1ccc(Cl)c(Cl)c1)c1ccc(Br)cn1,Population Apoptotic (%),[1],39% and 53%
same,Population Fragmented Nuclei (%),[1],8% and 5%
same,Population Healthy Nuclei (%),[1],78% and 79%
same,Population Hoechst High Intensity Objects (%),[1],17% and 6%
same,Population Membrane Permeable-Phenotype (%),[1],0%
same,Population Mitochondria Different-Phenotype (%),[1],50% and 58%
same,Population Mitotic Cells (%),[1],60% and 46%
same,Population Normal (%),[1],82% and 93%
same,Population Pyknosed Nuclei (%),[1],13% and 14%
same,Population Tubulin-Different-Phenotype (%),[1],36% and 35%
same,Total Cell Count,[1],378 and 294
same,Population Apoptotic (%),[2],90% and 77%
same,Population Fragmented Nuclei (%),[2],4% and 8%
same,Population Healthy Nuclei (%),[2],57% and 71%
same,Population Hoechst High Intensity Objects (%),[2],33% and 19%
same,Population Membrane Permeable-Phenotype (%),[2],0%
same,Population Mitochondria Different-Phenotype (%),[2],77% and 84%
same,Population Mitotic Cells (%),[2],9% and 22%
same,Population Normal (%),[2],66% and 80%
same,Population Pyknosed Nuclei (%),[2],38% and 19%
same,Population Tubulin-Different-Phenotype (%),[2],78%
same,Total Cell Count,[2],242 and 229
same,Population Apoptotic (%),[3],39% and 41%
same,Population Fragmented Nuclei (%),[3],10% and 9%
same,Population Healthy Nuclei (%),[3],73% and 81%
same,Population Hoechst High Intensity Objects (%),[3],22% and 13%
same,Population Membrane Permeable-Phenotype (%),[3],0%
same,Population Mitochondria Different-Phenotype (%),[3],45% and 48%
same,Population Mitotic Cells (%),[3],60% and 58%
same,Population Normal (%),[3],77% and 86%
same,Population Pyknosed Nuclei (%),[3],16% and 9%
same,Population Tubulin-Different-Phenotype (%),[3],32%
same,Total Cell Count,[3],326 and 301
same,Population Apoptotic (%),[4],85% and 82%
same,Population Fragmented Nuclei (%),[4],11% and 16%
same,Population Healthy Nuclei (%),[4],49% and 59%
same,Population Hoechst High Intensity Objects (%),[4],48% and 39%
same,Population Membrane Permeable-Phenotype (%),[4],1% and 0%
same,Population Mitochondria Different-Phenotype (%),[4],75% and 82%
same,Population Mitotic Cells (%),[4],14% and 17%
same,Population Normal (%),[4],51% and 61%
same,Population Pyknosed Nuclei (%),[4],39% and 23%
same,Population Tubulin-Different-Phenotype (%),[4],78%
same,Total Cell Count,[4],237 and 200
same,Population Apoptotic (%),[5],47% and 36%
same,Population Fragmented Nuclei (%),[5],14% and 17%
same,Population Healthy Nuclei (%),[5],65% and 73%
same,Population Hoechst High Intensity Objects (%),[5],36% and 27%
same,Population Membrane Permeable-Phenotype (%),[5],3% and 0%
same,Population Mitochondria Different-Phenotype (%),[5],38% and 32%
same,Population Mitotic Cells (%),[5],52% and 63%
same,Population Normal (%),[5],63% and 72%
same,Population Pyknosed Nuclei (%),[5],19% and 9%
same,Population Tubulin-Different-Phenotype (%),[5],29% and 19%
same,Total Cell Count,[5],307 and 277
same,Population Apoptotic (%),[6],84% and 75%
same,Population Fragmented Nuclei (%),[6],23% and 21%
same,Population Healthy Nuclei (%),[6],23%
same,Population Hoechst High Intensity Objects (%),[6],75% and 67%
same,Population Membrane Permeable-Phenotype (%),[6],0%
same,Population Mitochondria Different-Phenotype (%),[6],86% and 80%
same,Population Mitotic Cells (%),[6],15% and 25%
same,Population Normal (%),[6],24% and 32%
same,Population Pyknosed Nuclei (%),[6],52% and 55%
same,Population Tubulin-Different-Phenotype (%),[6],53% and 40%
same,Total Cell Count,[6],256 and 203
CCc1nn2c(C)cc(C)nc2c1Cc1ccc(-c2nnc(C3CCNCC3)o2)cc1,Population Apoptotic (%),[1],35% and 51%
same,Population Fragmented Nuclei (%),[1],9% and 7%
same,Population Healthy Nuclei (%),[1],80% and 78%
same,Population Hoechst High Intensity Objects (%),[1],7% and 5%
same,Population Membrane Permeable-Phenotype (%),[1],0%
same,Population Mitochondria Different-Phenotype (%),[1],54% and 62%
same,Population Mitotic Cells (%),[1],64% and 48%
same,Population Normal (%),[1],92% and 94%
same,Population Pyknosed Nuclei (%),[1],10% and 13%
same,Population Tubulin-Different-Phenotype (%),[1],37% and 19%
same,Total Cell Count,[1],401 and 395
same,Population Apoptotic (%),[2],63% and 56%
same,Population Fragmented Nuclei (%),[2],6% and 4%
same,Population Healthy Nuclei (%),[2],68% and 78%
same,Population Hoechst High Intensity Objects (%),[2],11% and 12%
same,Population Membrane Permeable-Phenotype (%),[2],0%
same,Population Mitochondria Different-Phenotype (%),[2],85% and 86%
same,Population Mitotic Cells (%),[2],36% and 43%
same,Population Normal (%),[2],88% and 87%
same,Population Pyknosed Nuclei (%),[2],25% and 17%
same,Population Tubulin-Different-Phenotype (%),[2],65% and 48%
same,Total Cell Count,[2],319 and 293
same,Population Apoptotic (%),[3],44% and 34%
same,Population Fragmented Nuclei (%),[3],10% and 7%
same,Population Healthy Nuclei (%),[3],76% and 78%
same,Population Hoechst High Intensity Objects (%),[3],4% and 5%
same,Population Membrane Permeable-Phenotype (%),[3],0%
same,Population Mitochondria Different-Phenotype (%),[3],36% and 50%
same,Population Mitotic Cells (%),[3],55% and 65%
same,Population Normal (%),[3],95% and 94%
same,Population Pyknosed Nuclei (%),[3],13%
same,Population Tubulin-Different-Phenotype (%),[3],23% and 19%
same,Total Cell Count,[3],529 and 542
same,Population Apoptotic (%),[4],69% and 41%
same,Population Fragmented Nuclei (%),[4],11% and 10%
same,Population Healthy Nuclei (%),[4],72% and 77%
same,Population Hoechst High Intensity Objects (%),[4],5% and 7%
same,Population Membrane Permeable-Phenotype (%),[4],0%
same,Population Mitochondria Different-Phenotype (%),[4],73% and 78%
same,Population Mitotic Cells (%),[4],30% and 58%
same,Population Normal (%),[4],94% and 92%
same,Population Pyknosed Nuclei (%),[4],15% and 11%
same,Population Tubulin-Different-Phenotype (%),[4],50% and 45%
same,Total Cell Count,[4],448 and 389
same,Population Apoptotic (%),[5],28% and 32%
same,Population Fragmented Nuclei (%),[5],12% and 11%
same,Population Healthy Nuclei (%),[5],79% and 83%
same,Population Hoechst High Intensity Objects (%),[5],2% and 5%
same,Population Membrane Permeable-Phenotype (%),[5],0%
same,Population Mitochondria Different-Phenotype (%),[5],25% and 24%
same,Population Mitotic Cells (%),[5],71% and 67%
same,Population Normal (%),[5],97% and 94%
same,Population Pyknosed Nuclei (%),[5],8% and 5%
same,Population Tubulin-Different-Phenotype (%),[5],15% and 10%
same,Total Cell Count,[5],842 and 829
same,Population Apoptotic (%),[6],54% and 50%
same,Population Fragmented Nuclei (%),[6],14% and 12%
same,Population Healthy Nuclei (%),[6],72% and 80%
same,Population Hoechst High Intensity Objects (%),[6],4% and 3%
same,Population Membrane Permeable-Phenotype (%),[6],0%
same,Population Mitochondria Different-Phenotype (%),[6],59% and 56%
same,Population Mitotic Cells (%),[6],45% and 50%
same,Population Normal (%),[6],95% and 96%
same,Population Pyknosed Nuclei (%),[6],13% and 6%
same,Population Tubulin-Different-Phenotype (%),[6],32% and 26%
same,Total Cell Count,[6],517 and 607
CSc1ccccc1N1CCN(CCCCCC(=O)NC2CCCc3ccccc32)CC1.Cl (stereo not drawn),Population Apoptotic (%),[1],45%
same,Population Fragmented Nuclei (%),[1],6%
same,Population Healthy Nuclei (%),[1],74%
same,Population Hoechst High Intensity Objects (%),[1],8% and 12%
same,Population Membrane Permeable-Phenotype (%),[1],0%
same,Population Mitochondria Different-Phenotype (%),[1],68% and 75%
same,Population Mitotic Cells (%),[1],54%
same,Population Normal (%),[1],91% and 87%
same,Population Pyknosed Nuclei (%),[1],18% and 19%
same,Population Tubulin-Different-Phenotype (%),[1],59% and 43%
same,Total Cell Count,[1],391 and 322
same,Population Apoptotic (%),[2],80% and 79%
same,Population Fragmented Nuclei (%),[2],8% and 5%
same,Population Healthy Nuclei (%),[2],68% and 74%
same,Population Hoechst High Intensity Objects (%),[2],15% and 16%
same,Population Membrane Permeable-Phenotype (%),[2],0%
same,Population Mitochondria Different-Phenotype (%),[2],97%
same,Population Mitotic Cells (%),[2],20%
same,Population Normal (%),[2],84% and 83%
same,Population Pyknosed Nuclei (%),[2],22% and 19%
same,Population Tubulin-Different-Phenotype (%),[2],59% and 65%
same,Total Cell Count,[2],316 and 304
same,Population Apoptotic (%),[3],36% and 41%
same,Population Fragmented Nuclei (%),[3],8%
same,Population Healthy Nuclei (%),[3],79% and 75%
same,Population Hoechst High Intensity Objects (%),[3],4% and 7%
same,Population Membrane Permeable-Phenotype (%),[3],0%
same,Population Mitochondria Different-Phenotype (%),[3],50% and 70%
same,Population Mitotic Cells (%),[3],63% and 58%
same,Population Normal (%),[3],95% and 92%
same,Population Pyknosed Nuclei (%),[3],11% and 16%
same,Population Tubulin-Different-Phenotype (%),[3],41% and 44%
same,Total Cell Count,[3],508 and 356
same,Population Apoptotic (%),[4],75% and 69%
same,Population Fragmented Nuclei (%),[4],5% and 7%
same,Population Healthy Nuclei (%),[4],70% and 73%
same,Population Hoechst High Intensity Objects (%),[4],21% and 20%
same,Population Membrane Permeable-Phenotype (%),[4],0%
same,Population Mitochondria Different-Phenotype (%),[4],98% and 97%
same,Population Mitotic Cells (%),[4],24% and 30%
same,Population Normal (%),[4],78% and 79%
same,Population Pyknosed Nuclei (%),[4],23% and 18%
same,Population Tubulin-Different-Phenotype (%),[4],53% and 48%
same,Total Cell Count,[4],303 and 315
same,Population Apoptotic (%),[5],32% and 45%
same,Population Fragmented Nuclei (%),[5],10%
same,Population Healthy Nuclei (%),[5],78% and 76%
same,Population Hoechst High Intensity Objects (%),[5],4% and 6%
same,Population Membrane Permeable-Phenotype (%),[5],0%
same,Population Mitochondria Different-Phenotype (%),[5],39% and 59%
same,Population Mitotic Cells (%),[5],67% and 54%
same,Population Normal (%),[5],95% and 93%
same,Population Pyknosed Nuclei (%),[5],10% and 13%
same,Population Tubulin-Different-Phenotype (%),[5],27% and 31%
same,Total Cell Count,[5],747 and 471
same,Population Apoptotic (%),[6],76% and 56%
same,Population Fragmented Nuclei (%),[6],11% and 13%
same,Population Healthy Nuclei (%),[6],73%
same,Population Hoechst High Intensity Objects (%),[6],28% and 18%
same,Population Membrane Permeable-Phenotype (%),[6],0%
same,Population Mitochondria Different-Phenotype (%),[6],97% and 93%
same,Population Mitotic Cells (%),[6],23% and 43%
same,Population Normal (%),[6],71% and 81%
same,Population Pyknosed Nuclei (%),[6],14% and 13%
same,Population Tubulin-Different-Phenotype (%),[6],67% and 56%
same,Total Cell Count,[6],365 and 385
